# What was measured:
# HCT-116 [1] = experiment: Induction of cell cycle arrest in human HCT-116 cells assessed as accumulation of cells at G2/M phase at 3.25 uM measured after […] by PI staining based flow cytometry analysis relative to control (reference value: 15.61%); assay type: functional
# Tubulin = experiment: Inhibition of tubulin polymerization in human HCT-116 cells; assay type: cell-based
# HCT-116 [2] = experiment: Induction of apoptosis in human HCT-116 cells assessed as necrotic cells at 3.25 uM measured after 24 hrs by Annexin V-FITC/propidium iodide staining based flow cytometry (reference value: 0.00%); assay type: functional
# BT-474 = experiment: Cytotoxicity against human BT-474 cells assessed as inhibition of cell growth measured for 24 hrs by MTT assay; assay type: functional, cell-based; conditions: BT-474, 24 h
# Method in brief: (§1)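 Cells were kept at 37 °C with 5% CO2 in suitable medium with 10% FBS and 1% antibiotic-antimycotic, and passaged at 80-90% confluency using 0.25% trypsin/1 mM EDTA. They were seeded at 1×10^3–4×10^3 cells/well and attached overnight. Compounds came from 10 mM DMSO stocks diluted in medium and were applied for 24 h. MTT (0.5 mg/mL) was added for 4 h at 37 °C, formazan was dissolved in DMSO, and absorbance was read at 570 nm.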
# HCT-116 [3] = experiment: Induction of morphological change in human HCT-116 cells assessed as cell rounding incubated for 24 hrs by phase contrast microscopic analysis; assay type: functional, cell-based; conditions: dose 1.62-6.5 µM
# Method in brief: (§2)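 HCT-116 plated at 1 × 10^6 cells/mL in RPMI + 10% FBS and allowed to adhere 24 h at 37 °C, 5% CO2. […] After 24 h, morphology imaged by phase-contrast microscopy at 20X.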
# HCT-116 [4] = experiment: Induction of apoptosis in human HCT-116 cells assessed as early apoptotic cells at 1.62 uM measured after 24 hrs by Annexin V-FITC/propidium iodide staining based flow cytometry (reference value: 0.28%); assay type: functional
# HCT-116 [5] = experiment: Induction of cell cycle arrest in human HCT-116 cells assessed as accumulation of cells at S phase at 3.25 uM measured after 24 hrs by PI staining based flow cytometry analysis relative to control (reference value: 5.55%)
# HCT-116 [6] = experiment: Induction of morphological change in human HCT-116 cells assessed as change in cell shape incubated for 24 hrs by phase contrast microscopic analysis; assay type: functional, cell-based; conditions: dose 1.62-6.5 µM; method in brief: as §2
# HCT-116 [7] = experiment: Induction of apoptosis in human HCT-116 cells assessed as horseshoe shaped nuclei measured for 24 hrs by DAPI staining based microscopic analysis; assay type: functional, cell-based; conditions: dose 1.62-6.5 µM
# Method in brief: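 Then PBS wash, 4% paraformaldehyde fixation 30 min, 0.1% Triton X permeabilisation 15 min, 1 µM DAPI 15 min, PBS wash. Imaged by fluorescence microscopy (ex 350/em 460 nm), 20X.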
# HCT-116 [8] = experiment: Cytotoxicity against human HCT-116 cells assessed as inhibition of cell growth measured for 24 hrs by MTT assay; assay type: functional, cell-based; conditions: HCT-116, 24 h; method in brief: as §1
# HCT-116 [9] = experiment: Induction of apoptosis in human HCT-116 cells assessed as late apoptotic cells at 3.25 uM measured after 24 hrs by Annexin V-FITC/propidium iodide staining based flow cytometry (reference value: 0.00%); assay type: functional
# B16-F10 = experiment: Cytotoxicity against mouse B16-F10 cells assessed as inhibition of cell growth measured for 24 hrs by MTT assay; assay type: functional, cell-based; conditions: B16-F10, 24 h; method in brief: as §1
# HCT-116 [10] = experiment: Induction of cell cycle arrest in human HCT-116 cells assessed as accumulation of cells at S phase at 6.50 uM measured after 48 hrs by PI staining based flow cytometry analysis relative to control (reference value: 5.55%); assay type: functional; conditions: dose 6.5 µM
compound,measurement,setting,value
COc1ccc(/C=C(/C(=O)OCc2cn(Cc3cc(F)ccc3F)nn2)c2ccc(OC)c(OC)c2)cc1OC,Activity,HCT-116 [1],38.72%
same,IC50,Tubulin,4.51 µM
same,Activity,HCT-116 [2],16.66%
same,IC50,BT-474,12.9 µM
same,Activity,HCT-116 [3],Dose-Dependent Effect
same,Activity,HCT-116 [4],18.1%
same,Activity,HCT-116 [5],9.51%
same,Activity,HCT-116 [6],Dose-Dependent Effect
same,Activity,HCT-116 [7],Dose-Dependent Effect
same,IC50,HCT-116 [8],3.25 µM
same,Activity,HCT-116 [9],25.22%
same,IC50,B16-F10,15.1 µM
same,Activity,HCT-116 [10],12.73%

# From ChEMBL document CHEMBL5252639, “Exploration of cytotoxic potential and tubulin polymerization inhibition activity of cis-stilbene-1,2,3-triazole congeners” (RSC Med Chem, 2023)
